Test results published in PubChem BioAssay.
Calls of active or inactive are those of the source.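 The calls were made as follows, unless noted: active = viability at or below 10% of carrier control in both of two separate runs; inconclusive = viability at or below 10% in only one of the two runs; inactive = the rest.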

How the values were obtained:
[1] = reducers of endogenous Her2 protein level, primary screen, SKBR3 breast tumor cells, AlphaScreen, ATP viability (AID 461;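 active = Her2 level under about 52% in both replicate screens, with viability over 70% of control, limit read from the data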;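 as to Her2 level: lower value means less Her2 protein in the cells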;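 as to viability: percent of carrier control wells set as 100% viability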); settings: 18-24 h, measured here: SKBR3 viability, ATP luminescence, at 10 µM
[2] = molecular target: Receptor tyrosine-protein kinase erbB-2 (Homo sapiens) (UniProt P04626); experiment: as above; settings: 18-24 h, at 10 µM, stronger effect = lower value
Receptor tyrosine-protein kinase erbB-2 (Homo sapiens), sequence (P04626 whole entry, looked up): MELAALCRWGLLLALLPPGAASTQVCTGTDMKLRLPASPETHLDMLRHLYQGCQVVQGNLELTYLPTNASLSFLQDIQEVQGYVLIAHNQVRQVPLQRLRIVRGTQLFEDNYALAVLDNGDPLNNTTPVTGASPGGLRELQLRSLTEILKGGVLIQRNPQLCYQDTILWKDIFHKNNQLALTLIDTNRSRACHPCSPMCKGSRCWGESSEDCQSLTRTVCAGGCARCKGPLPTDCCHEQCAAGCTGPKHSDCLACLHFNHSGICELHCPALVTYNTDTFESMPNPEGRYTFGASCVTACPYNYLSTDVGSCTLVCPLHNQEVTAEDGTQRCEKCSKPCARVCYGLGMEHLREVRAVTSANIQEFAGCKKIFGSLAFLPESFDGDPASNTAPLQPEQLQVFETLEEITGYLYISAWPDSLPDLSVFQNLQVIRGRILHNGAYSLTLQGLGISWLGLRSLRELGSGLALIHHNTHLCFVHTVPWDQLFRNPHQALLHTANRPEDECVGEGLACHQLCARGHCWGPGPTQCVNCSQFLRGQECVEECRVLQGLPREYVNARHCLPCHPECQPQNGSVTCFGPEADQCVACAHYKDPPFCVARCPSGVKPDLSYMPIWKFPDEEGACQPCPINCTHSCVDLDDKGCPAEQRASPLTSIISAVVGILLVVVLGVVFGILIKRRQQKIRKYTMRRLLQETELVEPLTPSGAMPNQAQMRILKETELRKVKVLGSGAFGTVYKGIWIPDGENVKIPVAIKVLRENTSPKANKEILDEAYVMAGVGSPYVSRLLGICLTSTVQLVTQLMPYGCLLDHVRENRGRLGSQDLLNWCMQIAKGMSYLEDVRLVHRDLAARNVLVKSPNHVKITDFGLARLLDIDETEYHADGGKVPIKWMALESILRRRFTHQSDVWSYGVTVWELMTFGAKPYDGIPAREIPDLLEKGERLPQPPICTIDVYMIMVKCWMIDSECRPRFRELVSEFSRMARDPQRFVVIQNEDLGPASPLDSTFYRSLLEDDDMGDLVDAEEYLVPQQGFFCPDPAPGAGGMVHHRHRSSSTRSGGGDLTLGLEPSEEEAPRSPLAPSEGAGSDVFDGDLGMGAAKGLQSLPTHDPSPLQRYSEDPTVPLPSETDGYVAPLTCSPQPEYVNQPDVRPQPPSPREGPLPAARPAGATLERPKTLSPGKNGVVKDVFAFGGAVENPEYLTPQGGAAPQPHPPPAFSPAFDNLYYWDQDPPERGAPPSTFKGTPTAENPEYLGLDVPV

[3] = SK-BR-3 cell growth inhibitors, pilot screen, 24 h, human (AID 572); settings: SK-BR-3 viability, CellTiter-Glo luminescence, at 10 µM, stronger effect = lower value;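 also: compound exposure lasted between 18 and 24 h rather than exactly 24 h; 100% = carrier-treated control wells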
[4] = HUVEC growth inhibition – cell-based, human, primary screen (AID 575;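 active = viability at or below 30% in both replicate assays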;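 also: 100% = median of untreated cell wells with 0.1% DMSO on each plate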); settings: HUVEC proliferation, CellTiter-Glo luminescence, 72 h; at 10 µM; stronger effect = lower value
Method in brief: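 Timing: 72 h treatment at 37 °C; material: HUVEC primary cells; technique: CellTiter-Glo luminescence measuring cellular ATP; controls: vehicle and MePR control wells; measure: percent of median DMSO-control luminescence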

[5] = growth inhibitors of H69AR lung tumor, primary screen, human, duplicate replicates (AID 580;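 active = viability at or under a set limit in both replicates, limit being median viability minus 3 SD, cut at about 48% in these data, passing the limit was not always enough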;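 also: 100% = mean luminescence of untreated wells and 0% = no signal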); settings: H69AR lung tumor cells viability, ATP luminescence, 72 h; at 10 µM; stronger effect = lower value
[6] = reversal of MRP1-mediated doxorubicin resistance, pilot screen, H69AR cells, doxorubicin co-treatment (AID 601;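 active = viability loss from added drug above about 55%, and viability with drug at most 40%, in both replicates, limit read from the data, passing the limit was not always enough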); settings: CellTiter-Glo, 72 h, at 10 µM; for differential viability (reversal): stronger effect = higher value
[7] = 384-well plate pilot, post-Golgi transport modulator project, inhibition of yeast transport mutant growth (AID 636; in the data active = inhibition above about 31%); settings: absorbance 615 nm, about 18 h, stronger effect = higher value
[8] = growth suppression of yeast trafficking mutant, preliminary HTS, modulators of trafficking downstream of Golgi apparatus project, 1536-format plate, OD 615 nm (AID 637; in the data active = inhibition above about 30%); settings: yeast transport mutant growth, absorbance 615 nm, 18 h; stronger effect = higher value
[9] = H69AR cells + 2 uM doxorubicin, measured here: viability with 2 uM doxorubicin, stronger effect = lower value
[10] = H69AR cells, compound alone cytotoxicity

Row | SMILES | viability [1] | Her2 level [2] | viability [3] | viability [4] | viability [5] | differential viability (reversal) ([6]; H69AR cells + 2 uM doxorubicin) | viability [6, 9] | viability [6, 10] | inhibition [7] | inhibition [8]
1 | COC(=O)c1sccc1NC(=O)c1csc(C)c1 | 87% | 20% (active) | 87% (inactive) | 60.8% (inactive) | 69.1% (inactive) | 2.06% (inactive) | 67.1% | 69.1% | -3.64% (inactive) | -0.66% (inactive)
2 | O=C(NC1CCCC1)c1ccc(S(=O)(=O)N2CCCC2)cc1 | 107% | 120% (inactive) | 107% (inactive) | 103% (inactive) | 87.6% (inactive) | -7.37% (inactive) | 95% | 87.6% | -1.08% (inactive) | 0.83% (inactive)
3 | CCOc1ccc(N(CC)C(=O)COc2cc(=O)n(C)c3ccccc23)cc1 | 84.5% | 86% (inactive) | 84.5% (inactive) | 93.6% (inactive) | 86.1% (inactive) | -2.48% (inactive) | 88.6% | 86.1% | -3.07% (inactive) | 0.98% (inactive)
4 | Cc1cc(C(=O)CN2C(=O)c3ccccc3C2=O)c(C)n1Cc1cccs1 | 122% | 99% (inactive) | 122% (inactive) | 111% (inactive) | 86.3% (inactive) | 3.23% (inactive) | 83% | 86.3% | -9.45% (inactive) | 0% (inactive)
5 | O=C(Cn1cccc1)N1CCN(C(c2ccccc2)c2ccccc2)CC1 | 102% | 87% (inactive) | 102% (inactive) | 108% (inactive) | 91.4% (inactive) | -4.55% (inactive) | 95.9% | 91.4% | -6.76% (inactive) | 4.33% (inactive)
6 | O=C(COc1ncnc2ccccc12)NCc1ccc2c(c1)OCO2 | 100% | 96% (inactive) | 100% (inactive) | 92.8% (inactive) | 92.6% (inactive) | -1.82% (inactive) | 94.4% | 92.6% | -4.21% (inactive) | 4.92% (inactive)
7 | CC(C)(C)n1nnnc1CN1CCN(C2CCCC2)CC1 | 84% | 84% (inactive) | 84% (inactive) | 101% (inactive) | 104% (inactive) | 3.04% (inactive) | 101% | 104% | -7.7% (inactive) | -2.3% (inactive)
8 | COc1ccc(C(=O)N2CCN(c3nc4cc(C)ccc4cc3C#N)CC2)c(OC)c1 | 112% | 98% (inactive) | 112% (inactive) | 88.1% (inactive) | 85.4% (inactive) | -9.04% (inactive) | 94.5% | 85.4% | -2.73% (inactive) | -1.75% (inactive)
9 | CCCCn1nnnc1SCC(=O)N1CCN(C(=O)c2ccco2)CC1 | 116% | 100% (inactive) | 116% (inactive) | 111% (inactive) | 93.6% (inactive) | 7.26% (inactive) | 86.3% | 93.6% | -6.71% (inactive) | 1.75% (inactive)
10 | COc1ccccc1OCC(=O)Nc1ccc(S(=O)(=O)Nc2nc(C)cc(C)n2)cc1 | 90.5% | 184% (inactive) | 90.5% (inactive) | 98.7% (inactive) | 96.3% (inactive) | 7.8% (inactive) | 88.5% | 96.3% | -3.59% (inactive) | -5.5% (inactive)
11 | CCNc1nc(NCC)n2c(SCc3nc4ccccc4c(=O)[nH]3)nnc2n1 | 100% | 112% (inactive) | 100% (inactive) | 106% (inactive) | 78.1% (inactive) | -9.12% (inactive) | 87.2% | 78.1% | -1.58% (inactive) | -0.66% (inactive)
12 | CCOC(=O)c1ccccc1NC(=O)CSc1nnc(COc2ccccc2C)n1C | 63% | 89% (inactive) | 63% (inactive) | 82.6% (inactive) | 78.7% (inactive) | 5.67% (inactive) | 73% | 78.7% | -3.08% (inactive) | -9.17% (inactive)
13 | CS(=O)(=O)N(CC(=O)NCc1ccccn1)c1ccc2c(c1)OCCO2 | 104% | 104% (inactive) | 104% (inactive) | 96.8% (inactive) | 97.8% (inactive) | 9.83% (inactive) | 87.9% | 97.8% | -6.93% (inactive) | 4.35% (inactive)
14 | CC1(C)Cc2nc3oc4c(N(CCO)Cc5ccccc5)ncnc4c3cc2CO1 | 95.5% | 86.5% (inactive) | 95.5% (inactive) | 92.5% (inactive) | 86.2% (inactive) | 4.17% (inactive) | 82.1% | 86.2% | -1.76% (inactive) | -4.33% (inactive)
15 | O=C(NCCCCNC(=O)c1cccnc1)c1cccnc1 | 95% | 83% (inactive) | 95% (inactive) | 94.5% (inactive) | 105% (inactive) | 3.5% (inactive) | 102% | 105% | -0.52% (inactive) | 34.9% (active)
16 | O=C(Nc1ccccc1N1CCCCC1)c1ncoc1-c1ccc(F)cc1 | 115% | 109% (inactive) | 115% (inactive) | 78.1% (inactive) | 84.6% (inactive) | -1.2% (inactive) | 85.8% | 84.6% | -3.47% (inactive) | -2.86% (inactive)

Row | SMILES | viability [1] | Her2 level [2] | viability [3] | viability [4] | viability [5] | differential viability (reversal) ([6]; H69AR cells + 2 uM doxorubicin) | viability [6, 9] | viability [6, 10] | inhibition [7] | inhibition [8]
17 | CC(Oc1ccccc1)C(=O)N1CCCc2ccccc21 (stereo not given) | 101% | 104% (inactive) | 101% (inactive) | 95.4% (inactive) | 94.3% (inactive) | 4.51% (inactive) | 89.8% | 94.3% | -1.76% (inactive) | -4.33% (inactive)
18 | O=C(Cc1cccs1)Nc1nnc(CCc2ccccc2)s1 | 110% | 91.5% (inactive) | 110% (inactive) | 88.7% (inactive) | 80.7% (inactive) | -5.74% (inactive) | 86.4% | 80.7% | -0.78% (inactive) | -0.5% (inactive)
19 | Cn1c(/C(C#N)=C/Nc2ccccn2)nc2ccccc21 | 75% | 106% (inactive) | 75% (inactive) | 110% (inactive) | 73.5% (inactive) | -12.4% (inactive) | 85.9% | 73.5% | 4.47% (inactive) | 29.5% (inactive)
20 | CCOC(=O)N1CCN(c2ncnc3c2[nH]c2ccc(OC)cc23)CC1 | 97.5% | 79% (inactive) | 97.5% (inactive) | 72.4% (inactive) | 81.3% (inactive) | 3.37% (inactive) | 77.9% | 81.3% | -3.6% (inactive) | -5.65% (inactive)
21 | CCOC(=O)c1ccc(NC(=O)c2ccc(NS(C)(=O)=O)cc2)cc1 | 97% | 83% (inactive) | 97% (inactive) | 92.1% (inactive) | 82.9% (inactive) | 3.85% (inactive) | 79% | 82.9% | -0.8% (inactive) | -4.92% (inactive)
22 | CCCCn1c(SCC(=O)Nc2ccc(OC)cc2)nc2ccc(N3CCOCC3)cc2c1=O | 94.5% | 86% (inactive) | 94.5% (inactive) | 72.4% (inactive) | 89.6% (inactive) | 0.605% (inactive) | 89% | 89.6% | -2.8% (inactive) | 0.16% (inactive)
23 | CC1=C(c2ccc(Cl)cc2)[N+](=O)C(C)(C)N1[O-] | 99.5% | 95.5% (inactive) | 99.5% (inactive) | 110% (inactive) | 89.6% (inactive) | -4.19% (inactive) | 93.8% | 89.6% | -4.52% (inactive) | -10.2% (inactive)
24 | COc1ccccc1-n1nnnc1SCc1ccccc1 | 103% | 94% (inactive) | 103% (inactive) | 90.6% (inactive) | 97.1% (inactive) | 16.7% (inactive) | 80.3% | 97.1% | -4.27% (inactive) | 1.61% (inactive)
25 | C=CCNC(=O)c1cc(-c2ccccc2O)on1 | 97% | 82.5% (inactive) | 97% (inactive) | 99.1% (inactive) | 86.7% (inactive) | 0.065% (inactive) | 86.7% | 86.7% | 2.18% (inactive) | 4.17% (inactive)
26 | CCOC(=O)c1cnc(-n2nc(C)cc2C)nc1Nc1cccc(C(C)=O)c1 | 87.5% | 110% (inactive) | 87.5% (inactive) | 95.7% (inactive) | 88% (inactive) | -9.45% (inactive) | 97.5% | 88% | 1.32% (inactive) | -4.35% (inactive)
27 | CCN(CC)S(=O)(=O)c1cccc2c(N(C)C)cccc12 | 99.5% | 112% (inactive) | 99.5% (inactive) | 107% (inactive) | 93.3% (inactive) | 4.14% (inactive) | 89.2% | 93.3% | -4.93% (inactive) | -4.52% (inactive)
28 | CCOC(=O)CSC1=C(C#N)C(=O)NC(c2ccc(OC)c(OC)c2)S1 (stereo not given) | 104% | 99% (inactive) | 104% (inactive) | 74.6% (inactive) | 97.2% (inactive) | -1.72% (inactive) | 99% | 97.2% | -4.79% (inactive) | 0.16% (inactive)
29 | c1ccc2c(c1)CNc1ccccc1C2 | 97.5% | 90.5% (inactive) | 97.5% (inactive) | 73.5% (inactive) | 93.1% (inactive) | -4.85% (inactive) | 98% | 93.1% | -3.87% (inactive) | -3.71% (inactive)
30 | CCn1c(SCC(=O)Nc2ccc(C(C)=O)cc2)nc2ccccc21 | 90% | 77% (inactive) | 90% (inactive) | 57% (inactive) | 83.1% (inactive) | -3.56% (inactive) | 86.7% | 83.1% | -1.45% (inactive) | -3.45% (inactive)
31 | N#CCCCN1C(=O)C(O)(CC(=O)c2ccc3c(c2)OCCO3)c2ccccc21 (stereo not given) | 100% | 93.5% (inactive) | 100% (inactive) | 89.5% (inactive) | 85.3% (inactive) | 6.12% (inactive) | 79.2% | 85.3% | -2.89% (inactive) | -9.03% (inactive)
32 | COc1ccc(-c2ccc(Nc3ccc(S(=O)(=O)N4CCCC4)cc3)nn2)cc1OC | 77.5% | 70.5% (inactive) | 77.5% (inactive) | 61.6% (inactive) | 53.6% (inactive) | -2.87% (inactive) | 56.5% | 53.6% | -6.8% (inactive) | -1.97% (inactive)
